“Also recorded” adds a separate entry of the source. No end group written: not given here.
What was measured:
[1] = ref [45], [46]; cited from earlier work
[2] = test system: Trx1; conditions: ref [44]; cited from earlier work
[3] = test system: p53; experiment: p53 stabilization, Western blotting; assay type: cell-based; conditions: 100 μM, 6 h
[4] = test system: GRP78; experiment: GRP78 induction; assay type: cell-based; conditions: MDA-MB-231 cells, 100 μM, 6 h
In short: (§1)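 MDA-MB-231 cells in 6 cm dishes were exposed to the test peptide, a TAT-only peptide, a scrambled-order (reverse) TAT peptide or a reference Trx1 inhibitor at 37 °C for 6 h. Cells were then lysed in TBST with 0.1% Triton X-100, 50 mM NaF and EDTA-free protease inhibitors. Equal protein was run on SDS-PAGE and blotted to PVDF. Primary antibodies (p-Ask1 Thr845, p-JNK Thr183/Tyr185, p-p38 Thr180/Tyr182, p-AMPK Thr172, GRP78, plus total proteins) were applied overnight at 4 °C, followed by HRP secondary and chemiluminescence. Data come from two or three independent experiments.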

[5] = test system: MDA-MB-231 cells; experiment: Cell viability, Trypan blue assay; assay type: cell-based; conditions: 48 h, 37 °C, n= 2 independent experiments
In short: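 Viability was scored by Trypan blue exclusion. MDA-MB-231 cells in 6-well plates were treated with the TAT-fused test peptide, a reverse-sequence TAT control or a reference Trx1 inhibitor for 48 h at 37 °C. Cells were washed with PBS, trypsinised and resuspended in medium. They were mixed with 0.4% trypan blue and counted on an automated cell counter. Results are mean ± SD of 2 independent experiments.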

[6] = test system: p38; experiment: p38 phosphorylation, Western blotting; assay type: cell-based; conditions: MDA-MB-231 cells, 100 μM, 6 h
In short: as §1

[7] = test system: Ask1; experiment: Ask1 phosphorylation, Western blotting; assay type: cell-based; conditions: MDA-MB-231 cells, 6 h
In short: as §1

[8] = test system: AMPK; experiment: AMPK phosphorylation, Western blotting; assay type: cell-based; conditions: MDA-MB-231 cells, 100 μM, 6 h
In short: as §1

[9] = test system: Trx1-Ask1 interaction; experiment: Co-immunoprecipitation of Ask1 and Trx1 in cells; assay type: cell-based; conditions: MDA-MB-231 cells, 6 h; co-IP
[10] = test system: JNK; experiment: JNK phosphorylation, Western blotting; assay type: cell-based; conditions: MDA-MB-231 cells, 100 μM, 6 h
In short: as §1

[11] = test system: human Grx1; conditions: ref [53]; cited from earlier work
[12] = molecular target: T1, Trx1 (Homo sapiens, UniProt P10599); experiment: Phage display selection; assay type: binding; conditions: trial 3; bait Trx1; elution with 1GP3; three rounds of bio-panning; DTT 1 mM
T1 sequence (P10599 1-105): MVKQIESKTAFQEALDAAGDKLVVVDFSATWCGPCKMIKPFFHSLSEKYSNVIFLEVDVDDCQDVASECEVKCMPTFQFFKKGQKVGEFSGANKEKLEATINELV

[13] = molecular target: T2, Grx1 (Homo sapiens, UniProt P35754); experiment: Grx1 de-glutathionylation enzyme assay; assay type: biochemical
T2 sequence (P35754 1-106): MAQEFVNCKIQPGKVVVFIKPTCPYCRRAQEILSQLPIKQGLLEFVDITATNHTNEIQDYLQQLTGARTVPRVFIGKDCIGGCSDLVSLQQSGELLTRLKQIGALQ
In short: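 Coupled assay: Grx1 (40 ng) reduces Cys-SSG (100 μM), and glutathione reductase recycles the resulting GSSG while oxidising NADPH. Buffer was 0.1 M phosphate pH 7.4 with 1 mM EDTA, BSA, 0.2 mM NADPH, yeast GR (4 units) and 0.25 mM GSH. Grx1 was incubated with peptide at 10–200 μM. NADPH loss was followed at 340 nm. Initial rates were converted to percent inhibition, and values are mean ± SD, n=3 independent experiments.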

[14] = not told
[15] = molecular target: T2, Grx1; experiment: Phage display selection; assay type: binding; conditions: trial 2; bait Grx1; elution with 1GP3; three rounds of bio-panning; DTT 1 mM
[16] = molecular target: T3, glutaredoxin 1 (Grx1), human, His-tagged, purified (human, UniProt P35754 1-106); experiment: pull-down
T3 sequence (looked up): T2 sequence (P35754 1-106)

[17] = molecular target: T4, thioredoxin 1 (Trx1), human, His-tagged, purified (human, UniProt P10599 1-105); experiment: BLI
T4 sequence (looked up): T1 sequence (P10599 1-105)

[18] = molecular target: T3, glutaredoxin 1 (Grx1), human, …; experiment: BLI
[19] = molecular target: T3, glutaredoxin 1 (Grx1), human, …; experiment: SPR
[20] = molecular target: T4, thioredoxin 1 (Trx1), human, …; experiment: pull-down

## CCC(C)SSc1ncc[nH]1 (centres unmarked) [PX-12, sec-butyl 2-imidazoylyl disulfide]
[1]
  Anti-tumor activity in clinical evaluation: low anti-tumor activity
[2]
  Cys residues of Trx1 oxidized or modified: catalytic C32 and redox-sensitive C73
[3]; MCF7 cells (wild-type p53, high Trx1)
  p53 stabilization: induced p53 stabilization
[3]; MDA-MB-231 cells (mutant p53 R280K)
  p53 stabilization: strong stabilization of mutant p53
[4]
  GRP78 induction: induced expression of GRP78
[5]
  Cell viability: significantly decreased viability; also recorded: potent cytotoxicity
[6]
  p38 phosphorylation: without p38 phosphorylation
[7]
  Ask1 phosphorylation: activated Ask1 by phosphorylation
[8]
  AMPK phosphorylation: phosphorylation of AMPK
[9]
  Disruption of Trx1-Ask1 interaction in cells: disrupted the Trx1-Ask1 interaction
[10]
  JNK phosphorylation: induced JNK phosphorylation

## N[C@@H](CCC(=O)N[C@@H](CS)C(=O)NCC(=O)O)C(=O)O [reduced glutathione]
[11]
  Binding affinity with human Grx1: does not have significant binding affinity

## AMYSRGT [2TP1]
[12]
  # of colony: 2

## ANHTMQV [1GP3]
[13]
  IC50: 46 µM

## ETRWPNT [2GTP1]
[14]
  Cell permeability: poor cell permeability
[13]
  IC50: 11 µM

## GRYAIPL [2GP2]
[15]
  # of colony: 2

## RFADPRL [2TP2]
[12]
  # of colony: 1

## SHYNYKV [1GP2]
[13]; Cys-SSG 100 μM substrate, 0.1 M phosphate pH 7.4, peptide 10–200 μM
  Inhibition of Grx1 de-glutathionylation: did not have any inhibitory activity

## SLKTTMP [2TP3]
[12]
  # of colony: 1

## SVGSFSM [2GP1]
[15]
  # of colony: 1

## SHYNYKV (not fully specified (N-terminus); also: biotin, position not given here) [biotin-1GP2]
[16]
  binding result: binds

## ETRWPNT (not fully specified (N-terminus); also: biotinylated, position not given here) [biotinylated 2GTP1 peptide (biotin-2GTP1)]
[17]
  Kd: 2.5 µM
[18]
  Kd: 1.2 µM

## ANHTMQV (not fully specified (N-terminus); also: biotin, position not given here) [biotin-1GP3]
[19]
  Kd: 38 ± 2 µM

## ETRWPNT [non-biotinylated 2GTP1]
[20]
  binding result: binds

Source: publication PMC5856478 (Biochemistry, 2018)
